SR-BI DiI-HDL act: activators of SR-BI mediated DiI-HDL uptake, primary screen, ldlA[mSR-BI] CHO cells, DiI fluorescence; 3 h; 100 = double the neutral-control signal; activation, % at 12.5 µM; 320,000 compounds, 0.096% hits;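 active means mean replicate activation of at least 60% and every replicate at or above 60%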;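 further: 0% = median plate neutral-control signal and 100% = twice that signal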
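material = CHO ldlA[mSR-BI] cells | medium = Ham's F12 with 0.5% BSA, HEPES 25 mM, pH 7.4 | reagent = fluorescent DiI-HDL, 10 µg/mL final | compound dosing = single-point compound dose | incubation = 3 h, 37 °C | measured by = bottom-read fluorescence, 550/595 nm | measure = HDL uptake via cellular fluorescence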
Hep lipid drop: inhibitors of hepatocyte lipid droplet formation, primary screen, imaging, high-throughput imaging, BODIPY stain. AID 1656, 2009. 240,000 compounds, 0.4% hits. inhibition, % at 6.5 µM. AML12 mouse hepatocytes, oleate lipid droplets;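 active means lipid droplet intensity inhibited by at least 50%, with more than 500 cells counted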
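material = mouse AML12 hepatocyte cell line, fixed after treatment | also added = 100 µM oleic acid challenge | doses = compound at 6.5 µM only | schedule = overnight exposure | technique = Image-based BODIPY and DAPI two-channel analysis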
Yeast superoxide: reduction of superoxide in aged yeast, primary screen, HTS | AID 2690, 2010 | superoxide response (% of plate mean), % at 10 µM | S. cerevisiae aged cells, superoxide DHE fluorescence; active compounds read low | 330,000 compounds, 0.18% hits;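 active means superoxide response under a set limit, about three screen SD below normal, cut at about 65% in these data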;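 further: yeast aged for seven days with compound at 30 °C before DHE staining; 100% = average MFI of all compound-treated wells on the plate with controls excluded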
SMARCA2 activ: SMARCA2 (BRM) function activators, primary screen, cell-based, luminescence, high throughput; MG213 cells, MMTV-luciferase reporter, dexamethasone, overnight; activation, % at 9.1 µM; 370,000 compounds, 1% hits; AID 652017, 2013; in the data active means activation above about 7.8%;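 further: 0% = vehicle wells and 100% = reference activator wells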
AHR act: AHR activators, primary screen, cell-based, luminescence, luciferase reporter, human; Aryl hydrocarbon receptor (Homo sapiens), P35869; AHR-responsive luciferase reporter cells; activation, % at 5 µM; 320,000 compounds, 2.5% hits; in the data active means activation above about 47%;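 further: 0% = vehicle wells and 100% = reference agonist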
SR-BI DiI inh: inhibitors of SR-BI mediated HDL lipid uptake, primary screen, ldlA[mSR-BI] cells, fluorescence, single point | Scavenger receptor class B member 1 (Mus musculus), Q61009 | ldlA[mSR-BI] CHO cells, DiI-HDL uptake fluorescence, 3 h | inhibition, % at 12.5 µM | 320,000 compounds, 0.96% hits | AID 488896, 2010;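 active means mean replicate inhibition of at least 70% and a set share of replicates each scoring 70 or more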;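 further: 0% = median of neutral control wells and 100% = median of positive control wells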
Target sequence (Q61009 whole entry, looked up): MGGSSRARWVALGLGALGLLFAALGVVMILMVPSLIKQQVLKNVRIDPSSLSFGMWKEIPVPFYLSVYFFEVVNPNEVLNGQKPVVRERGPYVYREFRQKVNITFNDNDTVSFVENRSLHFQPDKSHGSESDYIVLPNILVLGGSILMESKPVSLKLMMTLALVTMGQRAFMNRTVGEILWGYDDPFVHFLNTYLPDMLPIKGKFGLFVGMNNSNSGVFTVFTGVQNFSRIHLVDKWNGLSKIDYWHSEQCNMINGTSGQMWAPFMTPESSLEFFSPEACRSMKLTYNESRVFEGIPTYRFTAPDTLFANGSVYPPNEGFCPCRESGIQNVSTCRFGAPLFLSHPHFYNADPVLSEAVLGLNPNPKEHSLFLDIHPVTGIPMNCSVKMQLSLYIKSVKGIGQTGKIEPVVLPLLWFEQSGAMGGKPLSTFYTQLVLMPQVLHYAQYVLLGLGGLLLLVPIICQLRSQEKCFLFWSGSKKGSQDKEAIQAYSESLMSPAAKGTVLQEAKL
* hit, by the source's call; . = no result shown. Sampled rows, rich in hits. Any-hit rate of the full collection: about 4.3%.

SMILES | SR-BI DiI-HDL act | Hep lipid drop | Yeast superoxide | SMARCA2 activ | AHR act | SR-BI DiI inh
CCS(=O)(=O)c1ncc(Cl)c(C(=O)Nc2ccc(S(=O)(=O)N(C)c3ccccc3)cc2)n1 | -86 | -23 | 108 | -7 | 0 | 86*
O=[N+]([O-])c1cccc2ccc(/C=C/c3ccc(Cl)cc3)nc12 | -10 | -10 | 96 | 2 | 62* | 10
Nc1[nH]c(=O)ncc1-c1ccc([N+](=O)[O-])cc1 | . | . | . | 1 | . | .
Cc1nn2c(-c3ccccc3)nnc2c2ccccc12 | -20 | -1 | 97 | 2 | 37 | 20
COc1ccccc1NC(=O)c1cc(Cl)ccc1NC(=O)c1ccco1 | -58 | -4 | 107 | -3 | 63* | 58
CC(=O)Nc1nc(C)c(-c2csc(Nc3cccc(C(C)=O)c3)n2)s1 | -47 | . | 103 | -2 | 57* | 47
COC(=O)Cc1nnn2c1CC(OC)c1ccccc1-2 (configuration not stated) | . | . | . | 3 | . | .
N#Cc1c(NC(=O)c2cnccn2)sc2c1CCCC2 | 25 | -9 | 99 | 2 | 69* | -25
CCOC(=O)C1=C(C(=O)OCC)C2N(Cc3ccc(C#N)cc3)c3ccccc3[C@@]23C[C@@H](C(=O)OC)N(S(=O)(=O)c2ccccc2)C3=N1 (some centres not stated) | . | . | . | -4 | . | .
COc1ccc(NC(=S)Nc2ccccn2)c(OC)c1 | -20 | -11 | 86 | -3 | 33 | 20
COc1cc2c(c(OC)c1OC)CC(c1ccccc1)=C(c1ccccc1)CC2NC(=O)C(F)(F)F (configuration not stated) | . | . | . | -2 | . | .
CC(=O)N(C)C[C@@H]1Oc2cc(Br)ccc2S(=O)(=O)N([C@H](C)CO)C[C@@H]1C | . | . | . | -3 | . | .
CCSc1nc(O)cc(=O)[nH]1 | 24 | 6 | 97 | -1 | 6 | -24
Cc1ccc(C(=O)Nc2ccccc2Oc2ccccc2)cc1[N+](=O)[O-] | -19 | . | 103 | 3 | 74* | 19
CC(C)c1ccc(-c2nc(N3CCCCCC3)nc3n[nH]c(N)c23)cc1 | -90 | -6 | 102 | 2 | 5 | 90*
COc1ccc(S(=O)(=O)N2CCOCC2)cc1N=Nc1sc(N)nc1-c1ccccc1 | -81 | 1 | 97 | 1 | 7 | 81*
COC(=O)C1=C(C)N(C)C(=NCc2ccc3c(c2)OCO3)NC1c1ccc(C(F)(F)F)cc1 (configuration not stated) | . | . | . | -3 | . | .
Cc1cccc(NC(=O)c2cc3ccccc3o2)c1 | -2 | -10 | 107 | 0 | 8 | 24
Cc1nn(C)c(C(=O)Nc2ccc(Cl)c([N+](=O)[O-])c2)c1Cl | -39 | 9 | 101 | -1 | 48* | 39
O=C(NC1CC1c1ccccc1)N1CCC(c2nc3ccc(Cl)cc3[nH]2)CC1 (configuration not stated) | . | . | . | -5 | . | .
CCC(C)CNC(=O)CN1C(=O)C2CCCCN2C(=O)c2ccccc21 (configuration not stated) | . | . | . | 0 | . | .
O=C(NCCc1csc(-c2ccccc2)n1)c1ccc(Br)o1 | -45 | -1 | 117 | -4 | 19 | 45
Cc1ccccc1C(=O)N1CCC(Oc2cccnc2)CC1 | . | . | . | 0 | . | .
CCOC(=O)N/N=C\c1ccc(-c2cc(Cl)ccc2Cl)o1 | -5 | 13 | 108 | -1 | 14 | 5
CCCCCNc1nc(NCCCO)c(C#N)c2c1CN(C)CC2 | 14 | 9 | 98 | -1 | 58* | -14
SMILES | SR-BI DiI-HDL act | Hep lipid drop | Yeast superoxide | SMARCA2 activ | AHR act | SR-BI DiI inh
O=C(NN=Cc1ccccc1O)C(=O)Nc1ccc(F)cc1 | . | . | . | -6 | . | .
CCCCC(=O)Nc1ccc(C(=O)Nc2nnc(COC)s2)cc1 | -12 | 12 | 95 | 7.8* | 4 | 12
COc1ccc(-c2nnc(SCC(=O)NN=Cc3c(O)ccc4ccccc34)n2-c2ccc(OC)cc2)cc1 | . | . | . | -1 | . | .
O=C(NC(=S)Nc1nc2ccccc2s1)c1cccs1 | 14 | 26 | 89 | 7 | 72* | -14
COc1ccc(OC)c(Nc2nc(NCc3ccco3)c3ccccc3n2)c1 | -13 | -5 | 101 | 0 | 60* | 13
COc1cc(NC(=O)c2ccc(Cl)cc2)c(OC)cc1NC(=O)CN1CCOCC1 | -19 | . | 110 | 1 | 48* | 19
COc1cc(NC(=O)c2ccc(Cl)cc2Cl)ccc1NC(=O)c1cccs1 | -73 | 1 | 94 | 2 | 5 | 73*
COc1ccc(-c2nnc(OCc3ccccc3)c3ccccc23)cc1 | -14 | 1 | 105 | -3 | 56* | 14
O=C(NC(=S)Nc1ccccc1O)c1cncc(Br)c1 | -23 | . | 76 | -1 | 54* | 23
O=[N+]([O-])c1ccc(Cl)c(/C=N/N2CCN(c3ccccc3)CC2)c1 | -30 | . | 85 | -3 | 58* | 30
CCn1c(SCC(=O)N2CC(C)OC(C)C2)nc2c([nH]c3ccccc32)c1=O (configuration not stated) | 4 | -27 | 98 | -1 | 50* | -4
COc1cc(S(=O)(=O)N2CCCC2)c(C)cc1C | -1 | 27 | 110 | 2 | 1 | 1
Cc1nn(-c2ccccc2)c2sc(C(=O)NNC(=O)COc3ccccc3)cc12 | -21 | . | 80 | -1 | 58* | 21
CCOC(=O)c1cccc(NC(=O)CN(C)S(=O)(=O)c2ccco2)c1 | . | . | . | -5 | . | .
CCOC(=O)C1=CCN(S(=O)(=O)c2ccc(Br)cc2)C1c1ccc(Br)cc1 (configuration not stated) | . | . | . | -5 | . | .
CC(=O)Nc1cccc(-c2nc3ccccc3[nH]2)c1 | 4 | -34 | 79 | 0 | 47* | -4
CC(C)(C)OC(=O)NCCCC[C@H](NC(=O)c1[nH]cnc1C(=O)N[C@@H](Cc1ccccc1)C(=O)OC(C)(C)C)C(=O)OC(C)(C)C | 64* | . | 106 | 0 | 2 | -64
CCc1ccccc1NC(=O)c1cc(C2CC2)on1 | -17 | . | 112 | 1 | 0 | 17
COc1ccc(-n2c(SCC(=O)Nc3nccs3)nnc2-c2ccc(Cl)cc2)cc1 | . | . | . | -2 | . | .
Cc1ccc(N2C(=O)CC(N3CCN(c4ccccn4)CC3)C2=O)cc1 (configuration not stated) | 7 | 2 | 87 | -4 | 0 | -7
Cc1ccccc1NC(=O)OC1CC2CC1[C@H]1CCCCN1[C@H]2Cc1ccccc1 (some centres not stated) | . | . | . | -3 | . | .
Cc1cc(=O)oc2cc(OCC(=O)N3CCN(C(=O)C4COc5ccccc5O4)CC3)ccc12 (configuration not stated) | -88 | 4 | 101 | -3 | -2 | 88*

Screening data: PubChem, several laboratories
